From PubChem
HGIII-sPLA2 inh: Blocks human group III sPLA2 activity; inhibition, % at 12.2 µM; hit rate 0.56% among 370,000; Q9NZ20; QFRET BODIPY PC-A2 liposome hydrolysis, fluorescence;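 active = inhibition above mean plus 3 SD of compounds lying within the high and low control bounds, cut at about 19% in these data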
Target sequence (Q9NZ20 whole entry, looked up): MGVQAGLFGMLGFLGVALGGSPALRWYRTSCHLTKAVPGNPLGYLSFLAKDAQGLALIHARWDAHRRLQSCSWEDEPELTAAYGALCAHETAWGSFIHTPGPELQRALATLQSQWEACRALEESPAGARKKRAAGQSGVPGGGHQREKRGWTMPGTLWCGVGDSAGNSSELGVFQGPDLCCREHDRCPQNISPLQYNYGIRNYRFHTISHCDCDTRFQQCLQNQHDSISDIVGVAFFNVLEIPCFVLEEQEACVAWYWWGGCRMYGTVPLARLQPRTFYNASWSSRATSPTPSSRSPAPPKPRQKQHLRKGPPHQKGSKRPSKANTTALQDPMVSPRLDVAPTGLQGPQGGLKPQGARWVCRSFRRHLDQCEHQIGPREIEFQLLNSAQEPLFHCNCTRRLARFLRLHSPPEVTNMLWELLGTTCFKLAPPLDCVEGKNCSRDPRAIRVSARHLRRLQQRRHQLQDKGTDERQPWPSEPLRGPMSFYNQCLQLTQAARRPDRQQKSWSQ
MT1-MMP act inh: MT1-MMP (human) activation inhibition. P50281. hit rate 0.061% among 360,000. HT1080 RFP-PRO-GFP cells, GFP/RFP ratio fluorescence, overnight; percent of plate control window, DMSO zero. GFP/RFP ratio change, % at 20 µM. AID 651647;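 active = GFP/RFP ratio change of at least 30% with cell ATP level not reduced by more than half and red fluorescence within 50% of control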
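Compound: 20 µM single dose, 1% DMSO / System: HT1080 RFP-PRO-GFP cells / Controls: DMSO and RFP-L50D-GFP cell wells / Read-out basis: GFP/RFP fluorescence ratio / Schedule: overnight compound exposure at 37 °C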
Efflux pump mplx: inhibitors of Candida antifungal efflux pumps expressed in yeast; S. cerevisiae Candida pump triplex, Nile Red efflux; inhibition, % at 10 µM; hit rate 0.44% among 330,000;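 active = plate passing quality check with inhibition over a set limit, or well fluorescence over plate mean plus 4 SD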;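 note: Nile Red retained in pooled yeast measured as flow cytometry median fluorescence; higher means more Nile Red kept so more efflux inhibition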
TAG inh: reduces triacylglycerol accumulation in H9c2 cells; Nile Red lipid (TAG) fluorescence; cells loaded with 200 µM oleic acid; inhibition, % at 12.5 µM; hit rate 0.66% among 230,000; AID 651582;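 active = pattern-corrected inhibition of lipid staining of at least 50% with the nuclear-stain viability signal not falling by more than 50%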
Cmpd fluor yeast: flagged as fluorescent in efflux inhibitor counter-screen | shares compounds with Efflux pump mplx | S. cerevisiae AD/pABC3, compound fluorescence, flow cytometry | fluorescence ratio to DMSO, % at 10 µM | hit rate 4% among 1,700 | AID 588517;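 active = fluorescence ratio to DMSO above its plate's cutoff, the plate mean ratio plus 5 SD, cut at about 210% in these data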;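 note: unstained yeast with no Nile Red so the signal is compound autofluorescence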
Mdr1 pump inh: blocks the Candida albicans Mdr1 efflux pump in yeast | shares compounds with Efflux pump mplx | S. cerevisiae AD/CaMDR1, Nile Red efflux, flow cytometry | inhibition, % at 10 µM | hit rate 1% among 1,700; in the data active = inhibition above about 26%;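 note: higher means more Nile Red retained so more efflux inhibition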
CaCdr2 efflux inh: Candida Cdr2 efflux pump inhibition; S. cerevisiae AD/CaCDR2, Nile Red retention, flow cytometry; Nile Red retention ratio vs DMSO, % at 10 µM; AID 588520; shares compounds with Efflux pump mplx; hit rate 4% among 1,700; in the data active = Nile Red retention ratio vs DMSO above about 190%;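 note: higher ratio means more blocking of Cdr2 efflux of the dye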
Cdr1 pump inh: Candida Cdr1 efflux pump inhibition. shares compounds with Efflux pump mplx. AID 588522. hit rate 1% among 1,700. inhibition, % at 10 µM. S. cerevisiae AD/CaCDR1, Nile Red efflux, flow cytometry;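 active = inhibition above the screen-wide mean plus twice its standard deviation, cut at about 32% in these data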
Hits are given with their value; - = inactive; . = not tested or not shown. Only some compounds are listed: those with a hit (about 1.3% of all), similar ones and a draw of the others.

SMILES	HGIII-sPLA2 inh	MT1-MMP act inh	Efflux pump mplx	TAG inh	Cmpd fluor yeast	Mdr1 pump inh	CaCdr2 efflux inh	Cdr1 pump inh
COc1cc(CNC2CCCCCCC2)cc(Br)c1OCC#N	-	-	-	.	.	.	.	.
COc1cc(N)ccc1Cc1ccc(N)cc1OC	-	-	0.5	-	-	-	-	-
O=C1c2ccccc2C(=O)N1CN(C(=O)COc1ccccc1)c1ccc(F)cc1	-	-	8.0	.	-	-	-	-
COc1ccc(Nc2nc(N)nc(CCl)n2)cc1	-	-	-	-	.	.	.	.
CN(C)C(=O)CSc1nnc(-c2ccc(F)cc2)c2ccccc12	-	-	-	-	.	.	.	.
O=Cc1ccc(OCc2cn(CC(=O)c3ccc(O)cc3)nn2)cc1	-	-	.	-	.	.	.	.
COc1cccc(CN(C(=O)c2ccc([N+](=O)[O-])cc2)C2CCS(=O)(=O)C2)c1 (configuration not stated)	-	-	-	.	.	.	.	.
CCOC(=O)C1(C(F)(F)F)N=C(c2cccnc2)OC(N2CCCCC2)=N1 (configuration not stated)	-	-	5.5	.	-	-	-	-
COc1ccc(-c2cc(C(=O)Nc3cc(S(=O)(=O)N4CCOCC4)ccc3N3CCOCC3)c3ccccc3n2)cc1	-	-	0.8	-	-	-	-	-
Cc1ccc(-n2c(C)cc(/C([O-])=C(/C(=S)Nc3ccc(F)c(Cl)c3)[n+]3ccccc3)c2C)cc1	-	-	0.9	-	-	-	-	-
Cn1c(N)c(C(=O)COC(=O)c2ccccn2)c(=O)n(C)c1=O	-	-	1.7	-	-	-	-	-
O=C1C(Cc2ccccc2)Nc2ncnc(N3CCN(c4ccccc4)CC3)c2N1Cc1ccc(Cl)cc1 (configuration not stated)	-	-	103.9	-	-	108.6	-	88.6
Nc1cc(Nc2ccccc2)c2nonc2c1[N+](=O)[O-]	-	-	1.4	.	-	-	-	-
COC(=O)[C@@]1(Cc2ccc(F)cc2)[C@H]2c3cc(C(=O)N(C)C)n(CC4CC4)c3C[C@H]2CN1C(=O)c1ccccc1	-	-	.	.	.	.	.	.
CC(C)(C)Cc1c(-c2cccc(Br)c2)nc2ccc(Cl)cn12	-	-	.	.	.	.	.	.
CCCSc1cc(NCCOC(=O)CCC)c([N+](=O)[O-])c2nonc12	-	-	-	.	.	.	.	.
COc1ccc(NC(=O)c2c[nH]n3c(=O)cc(C4CCN(C(=O)OC(C)(C)C)CC4)nc23)cc1Cl	-	-	1.1	-	-	-	-	-
CCCCCC(=O)N/N=C(\C)c1ccc(Cl)cc1	-	-	9.8	.	-	-	-	-
Cc1ccccc1CNC(=O)c1cccc2c1C(=O)N(Cc1cccnc1)C2	-	.	.	.	.	.	.	.
COc1ccc(NC(=O)N(C)[C@H]2C[C@H]3c4[nH]c5ccc(-c6ccc(OC)cc6)cc5c4CCN3C[C@H]2[C@H](C)O)cc1	-	-	.	-	.	.	.	.
Cc1cc2cc3c(cc2n2c(SCC(=O)Nc4nc(-c5ccccc5)cs4)nnc12)OCO3	-	.	.	.	.	.	.	.
CCN(CC(=O)NCc1ccc(F)cc1)C(=O)c1cccc(S(=O)(=O)N(C)c2ccc(OC)cc2)c1	-	-	.	-	.	.	.	.
C=CCn1c(SCc2cc(=O)n3ccsc3n2)nc2cc(Cl)ccc2c1=O	-	-	-	-	.	.	.	.
O=C(Nc1ccc(O)cc1C(=O)O)c1ccc(NC(=O)c2ccco2)cc1	-	-	-	-	-	-	-	-
CC(C)(C)NC(=O)C(c1ccc(F)cc1)N(C(=O)CCC(=O)Nc1ccccn1)C1CCCC1 (configuration not stated)	-	-	2.4	.	-	-	-	-
SMILES	HGIII-sPLA2 inh	MT1-MMP act inh	Efflux pump mplx	TAG inh	Cmpd fluor yeast	Mdr1 pump inh	CaCdr2 efflux inh	Cdr1 pump inh
O=C(O)C1CC=CCC1C(=O)Nc1ccc(N2CCN(Cc3ccccc3)CC2)cc1 (configuration not stated)	-	-	11.1	-	-	-	-	-
Cc1cc(O)c(Sc2ncn[nH]2)cc1NS(=O)(=O)c1ccc(Cl)cc1	-	-	-	-	-	-	-	-
CC(=O)Nc1ccc(NC(=O)C2CCN(c3c(Cc4ccccc4)c(C)nc4ncnn34)CC2)cc1	-	-	-	.	.	.	.	.
O=C(COC(=O)c1c2ccccc2cc2ccccc12)Nc1ncc(C(F)(F)F)cc1Cl	-	-	0.4	.	-	-	-	-
CN(C)c1ccc(C(=O)NCCc2ccccc2-c2ccccc2CCC(=O)NCc2ccccc2)cc1	-	.	.	.	.	.	.	.
O=C(COC(=O)c1cccs1)NCCN1C(=O)CSC1=O	-	-	-	-	.	.	.	.
Clc1ccc(-c2n[nH]c3c2CCC3)cc1Cl	-	-	0.6	-	-	-	-	-
Cc1ccc2c(c1)C(c1ccccc1)N(C(=O)c1ccc(Br)cc1)CC(=O)N2 (configuration not stated)	-	-	-	.	.	.	.	.
O=C(OCc1cn(Cc2cccc(Cl)c2)nn1)N1CCCC1	-	.	.	.	.	.	.	.
CCN1C(=O)[C@H]2[C@@H](c3ccc(-c4cccc(Cl)c4)cc3)N3CCCC[C@@]3(C(=O)OC)[C@H]2C1=O	-	-	0.7	-	-	-	-	-
Cn1c(CSCc2ccc(Cl)c(Cl)c2)n[nH]c1=S	-	-	-	.	.	.	.	.
O=C(C1CCCCC1)N1CCCC(c2nc(-c3ccc(F)cc3)no2)C1 (configuration not stated)	-	-	8.2	.	-	-	-	-
COC(=O)c1nn(-c2ccccc2)c(=O)cc1Sc1ccc(Cl)cc1	-	-	0.6	-	-	-	-	-
COc1ccc(N)cc1C#N	-	-	0.7	-	-	-	-	-
CC1=CC(C)(C)Nc2ccc(OC(=O)CN3C(=O)c4cccc5cccc(c45)C3=O)cc21	-	-	-	.	.	.	.	.
CSc1nnc(NC(=O)c2ccc(S(=O)(=O)N3CCOCC3)cc2)s1	-	-	-	-	.	.	.	.
O=C1NCCN1CCN1CCC(c2cn(-c3ccc(F)cc3)c3ccc(Cl)cc23)CC1	-	.	.	.	.	.	.	.
CCCOc1ccc(/C=c2\sc3nc(-c4ccco4)nn3c2=O)cc1OCC	-	-	-	-	-	-	-	-
CCCCOCCCNC(=O)C[C@@H]1C(=O)N(Cc2ccc(OC)cc2)/C2=C/CCCCC[C@@]21C(=O)OCC	-	.	.	.	.	.	.	.
COc1ccc(NC(=O)Cn2nnc(-c3ccccc3NC(=O)c3cccs3)n2)cc1	-	-	-	-	.	.	.	.
CC(=O)Nc1sc2c(c1-c1nc3ccccc3s1)CCCNC2	-	.	.	.	.	.	.	.
CN(c1ccccc1)c1ccc(/C=C(\C#N)c2nnc3n2CCCCC3)cc1[N+](=O)[O-]	-	-	16	.	-	-	-	-
COc1ccc(-c2sc3ccccc3c2-c2ccc(OCCN(C)C)cc2)cc1	-	-	-	63	-	-	-	-
CC(=O)Nc1ccc(Nc2ccc([N+](=O)[O-])cn2)cc1	-	-	-	-	.	.	.	.
CCOC(=O)C1(Cc2ccc(OC)cc2)CCN(C(=O)c2cc3ccccc3[nH]2)CC1	-	-	0.5	-	-	-	-	-
O=C(NCCN1CCOCC1)c1cc(-c2ccccc2)nc2ccccc12	-	-	.	-	.	.	.	.
O=C1CCN(Cc2ccc(Cl)cc2)N1	-	-	2.1	.	-	-	-	-
COC(=O)N/N=C\c1c(C)nn(-c2ccccc2)c1Cl	-	-	-	.	.	.	.	.
CC(C)(C)OC(=O)N1CCC(N[C@@H](Cc2ccccc2)C(=O)NCCc2c[nH]c3ccccc23)(C(=O)NC2CCCCC2)CC1	-	.	.	.	.	.	.	.
